# This is a sample that favours compounds with a hit; in the whole collection about 1.3% have one here.
# aDG glyco act = increases alpha dystroglycan glycosylation; Pro5-aDG cells, alpha-DG glycosylation AlphaScreen (IIH6); 0% Pro5, 100% B10-LARGE cell signal; activation, % at 10 µM; actives 0.22% (n = 360,000); AID 624168;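 active = activation of at least 8% versus controls, or a plate z-score of at least 8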;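 also: Pro5 are CHO cells carrying HIG-tagged alpha-DG that lacks glycosylation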
# DDE Tn6 FP inh = disrupts Tn6 cyclic peptide binding to fibrin D-Dimer-E complex; P02675; Fibrin DD(E) TRITC-Tn6 fluorescence polarization displacement; inhibition, % at 8.3 µM; actives 0.21% (n = 370,000); AID 720509;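 active = inhibition above a per-campaign cutoff: mean of compounds within control limits plus 3 SD, cut at about 15% in these data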;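 also: 0% = median of all compound wells on the plate and 100% = blocking peptide control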
# Target sequence (P02675 whole entry, looked up): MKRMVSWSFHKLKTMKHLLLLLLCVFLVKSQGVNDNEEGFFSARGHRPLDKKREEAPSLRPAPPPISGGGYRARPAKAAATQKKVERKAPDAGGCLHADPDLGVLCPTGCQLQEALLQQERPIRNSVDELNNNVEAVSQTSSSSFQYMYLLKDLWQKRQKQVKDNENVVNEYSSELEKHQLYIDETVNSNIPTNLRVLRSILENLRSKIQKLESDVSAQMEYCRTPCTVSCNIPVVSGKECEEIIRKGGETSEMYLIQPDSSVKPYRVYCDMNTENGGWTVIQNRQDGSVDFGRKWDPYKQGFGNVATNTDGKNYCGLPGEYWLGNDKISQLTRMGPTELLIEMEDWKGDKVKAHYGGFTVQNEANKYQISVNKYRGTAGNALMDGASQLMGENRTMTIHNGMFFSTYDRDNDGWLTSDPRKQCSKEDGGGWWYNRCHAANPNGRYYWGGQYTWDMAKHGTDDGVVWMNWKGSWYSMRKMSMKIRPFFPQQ
# DDE Tn7 FP inh = disrupts Tn7 cyclic peptide binding to fibrin D-Dimer-E complex. P02675. actives 0.13% (n = 370,000). FP displacement of FITC-Tn7 peptide from fibrin DD(E); 0% = median of compound wells per plate. inhibition, % at 8.3 µM;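 active = inhibition above the mean of compounds falling within the control limits plus 3 SD of them, cut at about 14% in these data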;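 also: 0% = plate median of compound wells and 100% = 10 µM Aha-Tn7 peptide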
#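 Assay system: Human clot-derived fibrin DD(E) complex | Buffer or medium: Tris/NaCl/CaCl2 buffer, pH 7.8 | Repeats: One replicate per compound | Benchmarks: Aha-Tn7 high control | Measure: % inhibition scaled between sample-field median and high-control FP | Schedule: 10 min plus 3 h, room temperature | Signal: Fluorescence polarization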
# CendR NRP1 mod = alters CendR peptide binding to human NRP-1 | O14786 | FAM-RPARPAR peptide binding to NRP-1, fluorescence polarization | actives 0.85% (n = 360,000) | AID 602438 | inhibition, % at 25 µM;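 active = inhibition or corrected inhibition above about 18%, plus a signal ratio from 0.5 to 1.5, limit read from the data, passing the limit was not always enough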
# An asterisk follows results filed as active; nt = no result shown.
SMILES,aDG glyco act,DDE Tn6 FP inh,DDE Tn7 FP inh,CendR NRP1 mod
Cc1ccn(C(=O)c2cc3c(C)nn(-c4ccccc4)c3s2)n1,-0.1,nt,nt,27.7*
COc1ccc(NC(=O)Cn2nnc(C(=O)NCCc3ccccc3)c2N)cc1,-0.2,4.9,1.0,-43.4
NC(=O)c1ccccc1N=Cc1cccnc1,0.0,-3.4,1.8,33.0*
CCCCOC(=O)CCN1C(=O)/C(=C2\SC(=S)N(CCC(=O)OCCCC)C2=O)SC1=S,-0.2,-2.0,2.6,27.7*
CCNC(=O)Nc1ccc2c(c1)C(=O)N(C)[C@H]1CC[C@@H](CC(=O)OC)O[C@H]1CO2,nt,-7.6,-8.0,nt
Cc1nc2c(nc1C)C(=O)c1ccccc1C2=O,14.3*,3.5,-4.2,-12.8
CCOc1ccc(-c2nc(C#N)c(N3CCN(C)CC3)o2)cc1,0.2,0.0,3.0,-6.1
c1ccc(Nc2ncnc3c2oc2ccccc23)cc1,-0.2,0.9,1.1,24.3*
COCCN(C(=S)Nc1ccc(C)cc1C)C(C)c1cccs1 (configuration not stated),0.0,6.7,-0.6,-2.6
CC(NC(=O)C=Cc1ccco1)C(=O)NC(Cc1ccccc1)C(N)=O (configuration not stated),nt,-0.5,-4.1,nt
CCN1C(=O)N(CC)C(O)(c2ccccc2)C1(O)c1ccccc1 (configuration not stated),0.0,4.3,-5.3,30.1*
CCCCCOc1ccc(Br)cc1CSC(=N)N,0.1,2.1,-1.2,34.9*
C/C(COc1ccccc1)=N\NC(=O)c1nnn(-c2nonc2N)c1CSc1ccc(C)cc1,0.2,-6.1,5.3,-10.7
CCCN1CCc2c(sc(NC(=O)c3ccc(S(=O)(=O)N4CCN(C(=O)OCC)CC4)cc3)c2C(N)=O)C1,12.4*,-8.8,-7.6,-72.4
CN(C)CCCNc1c2c(nc3ccccc13)CCC2,-0.1,3.1,0.6,13.3
CCN(CC)S(=O)(=O)c1ccc(/C=C/C(=O)O)cc1,0.2,-6.5,-4.2,32.6*
CCC(=O)c1c[nH]c(C(=O)NCc2cccnc2)c1,0.1,-2.9,4.6,22.4*
COc1ccc(-c2ccc(C(=O)Nc3ccc(C(C)C)cc3)c3occc23)c(C)c1,0.8,1.1,-5.6,6.5
CCCOc1ccc(CSc2nc3ccccc3[nH]2)cc1,4.4*,-2.3,-2.4,6.1
Cc1ccc(-c2cc(N)n[nH]2)cc1,-0.3,3.7,-0.4,17.4
CC(=O)Nc1cc(F)c2c(c1F)Cc1cc(F)ccc1-2,-0.1,-0.6,8.9,24.5*
CCCC(C)NC(=O)CN(Cc1ccco1)S(=O)(=O)c1ccccc1 (configuration not stated),-0.1,-0.5,-3.2,22.8*
C[C@@H]1COc2cccc(N3CCCC3)c2S(=O)(=O)N1,nt,-1.1,-2.0,nt
CCN(CC)C(=O)C1=C(C)N(CCC2=CCCCC2)C(=O)C(CC(=O)NC(c2ccccc2)c2ccccc2)C1 (configuration not stated),0.0,2.6,-5.6,9.4
CC(c1ccncc1)C(C)c1ccncc1 (configuration not stated),0.0,4.7,0.6,23.0*
SMILES,aDG glyco act,DDE Tn6 FP inh,DDE Tn7 FP inh,CendR NRP1 mod
Cc1cc(NC(=O)COC(=O)c2ccc(C)c(C)c2)no1,0.2,1.9,5.8,26.4*
CCn1c(NC)cc(=O)n(C)c1=O,-0.2,12.9,-1.5,21.2*
N#Cc1ccc(OCc2nnc(SCC(=O)c3ccccc3)n2-c2ccccc2)cc1,0.2,-3.3,0.8,30.7*
CN1CCc2cc3c(c4c2[C@H]1[C@H](O)c1ccccc1-4)OCO3,0.3,7.0,-1.7,46.7*
O=C(NC1CCCCCCC1)c1cc(COc2ccc3ncccc3c2)on1,1.8,-0.2,5.8,1.4
COc1ccccc1C1C(C(=O)NCc2ccccc2)=C(C)Nc2ncnn21 (configuration not stated),-0.1,-0.9,3.7,-3.1
COc1ccc(N2C(=O)CC(N3CCN(S(=O)(=O)c4cc(C)ccc4C)CC3)C2=O)cc1 (configuration not stated),-0.1,-1.2,-0.4,-1.3
O=C1c2ccccc2-c2nc3ccccc3nc21,1.6,0.2,3.0,5.0
COc1cc(C(=O)NCc2ccccc2)cc(Br)c1OC,0.4,1.7,-5.7,21.3*

# Compound activity from PubChem.
